Laboratory results: ChEMBL document CHEMBL4138104, “Indole carboxylic acid esters of melampomagnolide B are potent anticancer agents against both hematological and solid tumor cells” (Eur J Med Chem, 2017)

What was measured:
Assay type in all cases: functional
SF-268 = experiment: Growth inhibition of human SF268 cells incubated for 48 hrs by sulforhodamine B assay; conditions: SF-268, 48 h
Summary of the method: (§1)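 NCI-60 screen. Compounds were dosed at five concentrations spanning 10^-4 to 10^-8 M for 48 h at 37 °C. Cells were TCA-fixed, stained with 0.4% SRB and read at 515 nm against time-zero and vehicle controls. GI50 is the concentration giving a 50% reduction in net protein increase.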

UO-31 = experiment: Growth inhibition of human UO31 cells incubated for 48 hrs by sulforhodamine B assay; conditions: UO-31, 48 h
Summary of the method: (§2)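 NCI-60 screen run at NCI. Cells grown in RPMI medium with 5% FBS and 2 mM L-glutamine, plated at 5,000–40,000 cells/well, and preincubated 24 h at 37 °C. Time-zero plates were TCA-fixed. Compounds came from DMSO stocks and were tested at five concentrations from 10^-4 to 10^-8 M for 48 h. Cells were then TCA-fixed, stained with 0.4% SRB, and OD read at 515 nm. GI50 is the concentration giving a 50% reduction in net protein increase versus control.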

SF-539 = experiment: Growth inhibition of human SF539 cells incubated for 48 hrs by sulforhodamine B assay; conditions: SF-539, 48 h; summary of the method: as §1
MCF7 = experiment: Growth inhibition of human MCF7 cells incubated for 48 hrs by sulforhodamine B assay; conditions: MCF7, 48 h; summary of the method: as §1
NCI-H226 = experiment: Growth inhibition of human NCI-H226 cells incubated for 48 hrs by sulforhodamine B assay; conditions: NCI-H226, 48 h; summary of the method: as §1
NCI-H23 = experiment: Growth inhibition of human NCI-H23 cells incubated for 48 hrs by sulforhodamine B assay; conditions: NCI-H23, 48 h; summary of the method: as §1
U-251 = experiment: Growth inhibition of human U251 cells incubated for 48 hrs by sulforhodamine B assay; conditions: U-251, 48 h; summary of the method: as §2
MOLT-4 = experiment: Growth inhibition of human MOLT4 cells incubated for 48 hrs by sulforhodamine B assay; conditions: MOLT-4, 48 h; summary of the method: as §1
Malme-3M = experiment: Growth inhibition of human MALME-3M cells incubated for 48 hrs by sulforhodamine B assay; summary of the method: as §1
SNB-19 = experiment: Growth inhibition of human SNB19 cells incubated for 48 hrs by sulforhodamine B assay; conditions: SNB-19, 48 h; summary of the method: as §2
SK-OV-3 = experiment: Growth inhibition of human SKOV3 cells incubated for 48 hrs by sulforhodamine B assay; conditions: SK-OV-3, 48 h; summary of the method: as §1
HCC 2998 = experiment: Growth inhibition of human HCC2998 cells incubated for 48 hrs by sulforhodamine B assay; conditions: HCC 2998, 48 h; summary of the method: as §1
RPMI-8226 = experiment: Growth inhibition of human RPMI8226 cells incubated for 48 hrs by sulforhodamine B assay; conditions: RPMI-8226, 48 h; summary of the method: as §1
UACC-62 = experiment: Growth inhibition of human UACC62 cells incubated for 48 hrs by sulforhodamine B assay; conditions: UACC-62, 48 h; summary of the method: as §2
NCI/ADR-RES = experiment: Growth inhibition of human NCI/ADR-RES cells incubated for 48 hrs by sulforhodamine B assay; summary of the method: as §1
SN12C = experiment: Growth inhibition of human SN12C cells incubated for 48 hrs by sulforhodamine B assay; summary of the method: as §1
SW-620 = experiment: Growth inhibition of human SW620 cells incubated for 48 hrs by sulforhodamine B assay; conditions: SW-620, 48 h; summary of the method: as §2
NCI-H522 = experiment: Growth inhibition of human NCI-H522 cells incubated for 48 hrs by sulforhodamine B assay; conditions: NCI-H522, 48 h; summary of the method: as §1
A498 = experiment: Growth inhibition of human A498 cells incubated for 48 hrs by sulforhodamine B assay; conditions: A498, 48 h; summary of the method: as §1
SK-MEL-28 = experiment: Growth inhibition of human SK-MEL-28 cells incubated for 48 hrs by sulforhodamine B assay; conditions: SK-MEL-28, 48 h; summary of the method: as §1
K562 = experiment: Growth inhibition of human K562 cells incubated for 48 hrs by sulforhodamine B assay; conditions: K562, 48 h; summary of the method: as §1
LOX IMVI = experiment: Growth inhibition of human LOXIMVI cells incubated for 48 hrs by sulforhodamine B assay; summary of the method: as §1
HT-29 = experiment: Growth inhibition of human HT-29 cells incubated for 48 hrs by sulforhodamine B assay; conditions: HT-29, 48 h; summary of the method: as §1
HCT-116 = experiment: Growth inhibition of human HCT116 cells incubated for 48 hrs by sulforhodamine B assay; conditions: HCT-116, 48 h; summary of the method: as §1
HCT-15 = experiment: Growth inhibition of human HCT15 cells incubated for 48 hrs by sulforhodamine B assay; conditions: HCT-15, 48 h; summary of the method: as §1
NCI-H322M = experiment: Growth inhibition of human NCI-H322M cells incubated for 48 hrs by sulforhodamine B assay; summary of the method: as §1
HOP-92 = experiment: Growth inhibition of human HOP92 cells incubated for 48 hrs by sulforhodamine B assay; conditions: HOP-92, 48 h; summary of the method: as §1
UACC-257 = experiment: Growth inhibition of human UACC257 cells incubated for 48 hrs by sulforhodamine B assay; conditions: UACC-257, 48 h; summary of the method: as §2
CCRF-CEM = experiment: Growth inhibition of human CCRF-CEM cells incubated for 48 hrs by sulforhodamine B assay; summary of the method: as §1
KM12 = experiment: Growth inhibition of human KM12 cells incubated for 48 hrs by sulforhodamine B assay; conditions: KM12, 48 h; summary of the method: as §1
HL-60(TB) = experiment: Growth inhibition of human HL-60(TB) cells incubated for 48 hrs by sulforhodamine B assay; conditions: HL-60, 48 h
Summary of the method: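 Performed at NCI's 60-line screen. Cells grown in RPMI with 5% FBS and 2 mM L-glutamine, plated 5,000–40,000 cells/well and incubated 24 h at 37 °C before compound addition. DMSO stocks were diluted in medium with gentamicin, and five concentrations spanning 10^-4 to 10^-8 M were tested. Exposure was 48 h. Cells were fixed with TCA, stained with SRB, and read at 515 nm. GI50 taken from log dose-response curves as 50% reduction in net protein increase versus control.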

OVCAR-5 = experiment: Growth inhibition of human OVCAR5 cells incubated for 48 hrs by sulforhodamine B assay; conditions: OVCAR-5, 48 h; summary of the method: as §1
SF-295 = experiment: Growth inhibition of human SF295 cells incubated for 48 hrs by sulforhodamine B assay; conditions: SF-295, 48 h; summary of the method: as §1
[1] = Cytotoxicity against human M9-ENL1 cells assessed as reduction in cell viability by trypan blue staining-based assay
Summary of the method: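 M9-ENL1 AML cells (MLL-ENL-transduced human blood cells) plated at 10^6 cells/mL in alpha-MEM with 5% human plasma, 20% FBS, SCF, IL-3, IL-7 and FLT3. Drug diluted from DMSO stock into PBS, final DMSO ≤0.5%. After 24 h exposure, dead cells assessed by trypan blue and by flow cytometry (Annexin V/PI or Annexin V/7-AAD). Viability normalized to vehicle; EC50 from dose-response curves; triplicate.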

NCI-H460 = experiment: Growth inhibition of human NCI-H460 cells incubated for 48 hrs by sulforhodamine B assay; conditions: NCI-H460, 48 h; summary of the method: as §1
A549 = experiment: Growth inhibition of human A549/ATCC cells incubated for 48 hrs by sulforhodamine B assay; conditions: A549, 48 h; summary of the method: as §1
RXF 393 = experiment: Growth inhibition of human RXF393 cells incubated for 48 hrs by sulforhodamine B assay; conditions: RXF 393, 48 h; summary of the method: as §1

SMILES | GI50 (SF-268) | GI50 (UO-31) | GI50 (SF-539) | GI50 (MCF7) | GI50 (NCI-H226) | GI50 (NCI-H23) | GI50 (U-251) | GI50 (MOLT-4) | GI50 (Malme-3M) | GI50 (SNB-19) | GI50 (SK-OV-3) | GI50 (HCC 2998) | GI50 (RPMI-8226) | GI50 (UACC-62) | GI50 (NCI/ADR-RES) | GI50 (SN12C) | GI50 (SW-620) | GI50 (NCI-H522) | GI50 (A498) | GI50 (SK-MEL-28) | other results
C=C1C(=O)O[C@@H]2[C@H]3O[C@]3(C)CC/C=C(/COC(=O)c3cc4ccccc4o3)CC[C@@H]12 | 1560 nM | 1460 nM | 1450 nM | 390 nM | 1740 nM | 1980 nM | 1630 nM | 1770 nM | 1660 nM | 3160 nM | 16700 nM | 2470 nM | 710 nM | 1680 nM | 2590 nM | 1780 nM | 660 nM | 680 nM | 12900 nM | 1750 nM | GI50 (K562): 1150 nM; GI50 (LOX IMVI): 1420 nM; GI50 (HT-29): 820 nM; GI50 (HCT-116): 320 nM; GI50 (HCT-15): 1070 nM; GI50 (NCI-H322M): 5520 nM; GI50 (HOP-92): 1440 nM; GI50 (UACC-257): 1520 nM; GI50 (CCRF-CEM): 330 nM; GI50 (KM12): 2020 nM; GI50 (HL-60(TB)): 1220 nM; GI50 (OVCAR-5): 1880 nM; GI50 (SF-295): 5900 nM; EC50 [1]: 2900 nM; GI50 (NCI-H460): 2000 nM; GI50 (A549): 2910 nM; GI50 (RXF 393): 1430 nM
C=C1C(=O)O[C@@H]2[C@H]3O[C@]3(C)CC/C=C(/COC(=O)c3cc4cc(OC)ccc4[nH]3)CC[C@@H]12 | 1660 nM | 1120 nM | 1020 nM | 340 nM | 1570 nM | 1490 nM | 1600 nM | 1320 nM | 1610 nM | 1570 nM | 4900 nM | 1540 nM | 500 nM | 1380 nM | 1680 nM | 1770 nM | 640 nM | 700 nM | 1630 nM | 1230 nM | GI50 (K562): 560 nM; GI50 (LOX IMVI): 300 nM; GI50 (HT-29): 350 nM; GI50 (HCT-116): 420 nM; GI50 (HCT-15): 320 nM; GI50 (NCI-H322M): 1880 nM; GI50 (HOP-92): 440 nM; GI50 (UACC-257): 1610 nM; GI50 (CCRF-CEM): 340 nM; GI50 (KM12): 1540 nM; GI50 (HL-60(TB)): 320 nM; GI50 (OVCAR-5): 1770 nM; GI50 (SF-295): 2420 nM; EC50 [1]: 1800 nM; GI50 (NCI-H460): 1830 nM; GI50 (A549): 1660 nM; GI50 (RXF 393): 1140 nM
C=C1C(=O)O[C@@H]2[C@H]3O[C@]3(C)CC/C=C(/COC(=O)c3cc4cc(Cl)ccc4[nH]3)CC[C@@H]12 | 1440 nM | 1210 nM | 1440 nM | 860 nM | 1800 nM | 1630 nM | 1750 nM | 550 nM | 1630 nM | 2910 nM | 10200 nM | 1400 nM | 810 nM | 1670 nM | 1450 nM | 1700 nM | 1400 nM | 1590 nM | 2650 nM | 1580 nM | GI50 (K562): 1140 nM; GI50 (LOX IMVI): 810 nM; GI50 (HT-29): 1330 nM; GI50 (HCT-116): 700 nM; GI50 (HCT-15): 1000 nM; GI50 (NCI-H322M): 4000 nM; GI50 (HOP-92): 1250 nM; GI50 (UACC-257): 1700 nM; GI50 (CCRF-CEM): 390 nM; GI50 (KM12): 2150 nM; GI50 (HL-60(TB)): 440 nM; GI50 (OVCAR-5): 1530 nM; GI50 (SF-295): 3180 nM; EC50 [1]: 3800 nM; GI50 (NCI-H460): 1720 nM; GI50 (A549): 1690 nM; GI50 (RXF 393): 1380 nM
